Results reported in PMC10193561 (ACS Omega, 2023).
Converted amounts (≈) assume the structure as drawn.

Assays:
A549 cells = test: Cell proliferation activity assay; assay type: cell-based; conditions: Homo sapiens, A549, read-out: IC50 on A549 cells
Outline: (§1)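 Cells were kept in DMEM with 10% FBS and 1% penicillin–streptomycin at 37 °C and 5% CO2, and passaged with 0.25% trypsin-EDTA at 80–90% confluency. They were seeded at 5 × 10^3 cells/well, grown 24 h, then given test compound at 5, 10, 20, 40, 60, 80 or 100 μM final, with 1% DMSO as control. Read-out was MTT absorbance at 490 nm, as viability versus control. IC50 was fitted from viability data; 3–5 replicates per sample; mean ± SD of three independent experiments.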

MCF-7 cells = test: Cell proliferation activity assay; assay type: cell-based; conditions: Homo sapiens, MCF7, read-out: IC50 on MCF-7 cells
Outline: as §1

HeLa cells [1] = test: Cell proliferation activity assay; assay type: cell-based; conditions: Homo sapiens, read-out: IC50 on HeLa cells
Outline: as §1

[2] = Solubility measurement in distilled water; assay type: physicochemical; conditions: 37 °C, thermodynamic from solid
Outline: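 Excess solid test compound in distilled water was shaken 24 h at 37 °C (100 rpm), then centrifuged at 10,000 rpm for 10 min. Supernatant absorbance was read at 217 nm and solubility calculated from a standard curve.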

HeLa cells [3] = test: Annexin V/PI apoptosis assay by flow cytometry; assay type: cell-based; conditions: 20 μM, 24 h, control group 6.2%

CC(C)=CCC[C@](C)(O)[C@H]1CC[C@]2(C)[C@@H]1[C@H](O)C[C@@H]1[C@@]3(C)CC[C@H](O[C@@H]4O[C@H](CO)[C@@H](O)[C@H](O)[C@H]4O)C(C)(C)[C@@H]3CC[C@]12C [Rh2, Ginsenoside Rh2]
IC50 (A549 cells): 85.3 µM | IC50 (MCF-7 cells): 73.6 µM | IC50 (HeLa cells [1]): 68 µM | solubility at 24 h [2]: 74 µg/mL (≈ 119 µM) | percentage of early and late apoptosis (HeLa cells [3]): 5.3%
